The M2OR odorant receptor database
Numbering of substitutions follows the chain as printed.

Tests used:
Settings in all cases: stereoisomer not certain
[1] = test system: T1, OR4CB P8T
T1 sequence (whole entry): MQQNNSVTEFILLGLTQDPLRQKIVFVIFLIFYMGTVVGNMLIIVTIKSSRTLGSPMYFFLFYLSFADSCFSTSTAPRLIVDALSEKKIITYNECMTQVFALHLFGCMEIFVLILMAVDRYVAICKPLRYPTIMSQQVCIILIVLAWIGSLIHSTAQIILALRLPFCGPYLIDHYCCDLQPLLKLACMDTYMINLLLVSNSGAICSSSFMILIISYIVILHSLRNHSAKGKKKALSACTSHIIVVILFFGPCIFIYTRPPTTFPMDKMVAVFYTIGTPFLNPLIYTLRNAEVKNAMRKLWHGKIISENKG
Outline: (§1)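 Each receptor–molecule pair is labelled responsive or non-responsive (inactive) according to whether the original authors judged the measured signal statistically different from baseline. The data were taken from the main text and supplementary material of published papers and checked for typos and inconsistencies. Assay methods differed by source, with transient luciferase assays in mammalian cell lines being common.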

[2] = test system: OR4CC
Sequence of OR4CC (as listed by the source): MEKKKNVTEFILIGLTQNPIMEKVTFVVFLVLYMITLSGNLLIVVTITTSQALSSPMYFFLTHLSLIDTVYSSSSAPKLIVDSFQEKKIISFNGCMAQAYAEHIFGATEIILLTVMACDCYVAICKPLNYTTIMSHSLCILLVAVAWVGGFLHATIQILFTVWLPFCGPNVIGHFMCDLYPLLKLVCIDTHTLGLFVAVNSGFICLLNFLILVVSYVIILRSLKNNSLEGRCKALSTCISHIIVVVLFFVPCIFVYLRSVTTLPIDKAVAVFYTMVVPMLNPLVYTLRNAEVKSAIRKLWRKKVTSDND
Outline: as §1

[3] = test system: OR4CD V133I
Sequence of OR4CD V133I (as listed by the source, stated change not applied): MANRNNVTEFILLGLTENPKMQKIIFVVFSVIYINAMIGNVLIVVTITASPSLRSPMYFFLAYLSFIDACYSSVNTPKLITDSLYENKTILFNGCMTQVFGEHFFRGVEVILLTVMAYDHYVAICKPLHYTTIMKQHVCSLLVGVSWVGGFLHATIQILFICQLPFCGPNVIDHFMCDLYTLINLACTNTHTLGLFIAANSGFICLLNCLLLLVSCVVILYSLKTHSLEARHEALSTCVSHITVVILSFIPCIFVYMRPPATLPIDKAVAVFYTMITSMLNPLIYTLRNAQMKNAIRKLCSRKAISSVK
Outline: as §1

[4] = test system: OR4CF
Sequence of OR4CF (as listed by the source): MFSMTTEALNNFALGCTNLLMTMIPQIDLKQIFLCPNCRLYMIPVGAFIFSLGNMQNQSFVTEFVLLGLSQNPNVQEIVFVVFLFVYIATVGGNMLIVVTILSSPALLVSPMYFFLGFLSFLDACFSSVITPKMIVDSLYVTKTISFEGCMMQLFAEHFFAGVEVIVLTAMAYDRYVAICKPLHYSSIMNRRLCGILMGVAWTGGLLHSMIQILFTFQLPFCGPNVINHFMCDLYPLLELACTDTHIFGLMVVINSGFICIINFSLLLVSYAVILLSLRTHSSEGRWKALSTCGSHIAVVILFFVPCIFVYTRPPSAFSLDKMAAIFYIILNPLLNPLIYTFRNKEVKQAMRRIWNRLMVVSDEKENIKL
Outline: as §1

[5] = test system: T2, OR4CG T76A
T2 sequence (whole entry): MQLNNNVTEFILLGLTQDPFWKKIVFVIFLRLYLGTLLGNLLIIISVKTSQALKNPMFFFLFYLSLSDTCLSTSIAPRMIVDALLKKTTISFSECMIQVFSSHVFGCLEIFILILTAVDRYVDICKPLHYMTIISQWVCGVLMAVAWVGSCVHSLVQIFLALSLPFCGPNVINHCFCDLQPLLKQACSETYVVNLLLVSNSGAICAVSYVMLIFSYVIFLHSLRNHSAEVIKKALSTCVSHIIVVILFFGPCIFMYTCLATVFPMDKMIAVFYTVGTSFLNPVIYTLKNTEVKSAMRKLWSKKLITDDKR
Outline: as §1

[6] = target: OR4D1 (Homo sapiens) (UniProt Q15615)
Sequence of OR4D1 (Homo sapiens) (Q15615 whole entry): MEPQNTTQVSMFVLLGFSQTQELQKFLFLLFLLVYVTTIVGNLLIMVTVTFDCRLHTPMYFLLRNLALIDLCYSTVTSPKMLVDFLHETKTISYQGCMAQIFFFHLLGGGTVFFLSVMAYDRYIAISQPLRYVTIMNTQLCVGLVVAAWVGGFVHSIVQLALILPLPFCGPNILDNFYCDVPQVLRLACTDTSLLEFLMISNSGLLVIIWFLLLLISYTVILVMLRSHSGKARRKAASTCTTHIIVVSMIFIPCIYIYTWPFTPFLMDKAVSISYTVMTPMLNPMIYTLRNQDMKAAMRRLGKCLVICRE
Outline: as §1

[7] = target: OR4D10 (Homo sapiens) (UniProt Q8NGI6)
Sequence of OR4D10 (Homo sapiens) (Q8NGI6 whole entry): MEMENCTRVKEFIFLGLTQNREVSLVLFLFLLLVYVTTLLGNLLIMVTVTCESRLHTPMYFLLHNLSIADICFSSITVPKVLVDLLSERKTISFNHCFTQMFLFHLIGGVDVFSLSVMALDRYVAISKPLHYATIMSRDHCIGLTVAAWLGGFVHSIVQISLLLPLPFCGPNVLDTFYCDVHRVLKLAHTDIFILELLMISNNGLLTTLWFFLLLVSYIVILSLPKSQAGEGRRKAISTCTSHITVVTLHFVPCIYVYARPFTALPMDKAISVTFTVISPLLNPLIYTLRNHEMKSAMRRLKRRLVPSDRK
Outline: as §1

[8] = target: OR4D11 (Homo sapiens) (UniProt Q8NGI4)
Sequence of OR4D11 (Homo sapiens) (Q8NGI4 whole entry): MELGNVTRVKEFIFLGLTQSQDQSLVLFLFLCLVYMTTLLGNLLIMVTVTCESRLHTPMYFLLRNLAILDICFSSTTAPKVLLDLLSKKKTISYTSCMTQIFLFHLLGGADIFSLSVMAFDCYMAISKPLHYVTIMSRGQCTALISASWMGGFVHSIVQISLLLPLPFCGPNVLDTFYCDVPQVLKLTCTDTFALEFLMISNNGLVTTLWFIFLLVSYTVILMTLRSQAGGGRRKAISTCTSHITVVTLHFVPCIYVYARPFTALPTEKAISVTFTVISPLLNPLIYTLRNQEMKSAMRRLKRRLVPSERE
Outline: as §1

[9] = test system: OR4D1
Sequence of OR4D1 (as listed by the source): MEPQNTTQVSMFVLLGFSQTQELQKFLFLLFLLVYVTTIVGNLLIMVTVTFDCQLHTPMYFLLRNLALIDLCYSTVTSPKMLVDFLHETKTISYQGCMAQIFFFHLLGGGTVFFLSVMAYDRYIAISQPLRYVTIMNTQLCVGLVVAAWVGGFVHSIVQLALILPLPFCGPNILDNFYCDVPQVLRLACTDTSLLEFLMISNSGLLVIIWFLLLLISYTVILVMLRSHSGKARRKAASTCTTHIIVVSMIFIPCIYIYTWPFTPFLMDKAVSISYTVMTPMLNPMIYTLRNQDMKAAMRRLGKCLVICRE
Outline: as §1

[10] = target: OR4D2 (Homo sapiens) (UniProt P58180)
Sequence of OR4D2 (Homo sapiens) (P58180 whole entry): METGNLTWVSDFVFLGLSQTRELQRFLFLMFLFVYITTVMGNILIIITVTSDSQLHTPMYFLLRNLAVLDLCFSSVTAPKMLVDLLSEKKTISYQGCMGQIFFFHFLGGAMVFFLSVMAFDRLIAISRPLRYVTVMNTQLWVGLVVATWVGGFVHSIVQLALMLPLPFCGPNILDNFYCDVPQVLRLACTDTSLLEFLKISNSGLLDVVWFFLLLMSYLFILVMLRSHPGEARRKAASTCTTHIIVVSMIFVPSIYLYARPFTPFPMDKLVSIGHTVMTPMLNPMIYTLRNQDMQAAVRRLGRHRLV
Outline: as §1

[11] = test system: OR4D2
Sequence of OR4D2 (as listed by the source): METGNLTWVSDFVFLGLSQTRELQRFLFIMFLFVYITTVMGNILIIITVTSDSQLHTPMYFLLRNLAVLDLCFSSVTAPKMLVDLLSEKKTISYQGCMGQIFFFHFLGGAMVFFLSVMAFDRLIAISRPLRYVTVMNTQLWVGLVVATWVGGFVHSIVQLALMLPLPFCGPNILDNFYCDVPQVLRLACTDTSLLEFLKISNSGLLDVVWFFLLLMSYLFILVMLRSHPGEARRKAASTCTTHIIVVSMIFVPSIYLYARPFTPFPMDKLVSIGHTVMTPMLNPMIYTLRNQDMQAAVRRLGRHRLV
Outline: as §1

[12] = target: OR4D5 (Homo sapiens) (UniProt Q8NGN0)
Sequence of OR4D5 (Homo sapiens) (Q8NGN0 whole entry): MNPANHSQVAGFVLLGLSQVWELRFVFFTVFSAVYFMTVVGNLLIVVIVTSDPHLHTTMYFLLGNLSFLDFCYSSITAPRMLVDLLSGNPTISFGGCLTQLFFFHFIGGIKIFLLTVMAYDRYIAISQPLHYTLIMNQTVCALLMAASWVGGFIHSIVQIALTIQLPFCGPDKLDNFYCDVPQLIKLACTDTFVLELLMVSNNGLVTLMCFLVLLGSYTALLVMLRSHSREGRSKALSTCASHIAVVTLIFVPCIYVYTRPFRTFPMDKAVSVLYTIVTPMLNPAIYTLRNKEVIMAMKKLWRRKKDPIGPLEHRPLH
Outline: as §1

[13] = target: OR4D6 (Homo sapiens) (UniProt Q8NGJ1)
Sequence of OR4D6 (Homo sapiens) (Q8NGJ1 whole entry): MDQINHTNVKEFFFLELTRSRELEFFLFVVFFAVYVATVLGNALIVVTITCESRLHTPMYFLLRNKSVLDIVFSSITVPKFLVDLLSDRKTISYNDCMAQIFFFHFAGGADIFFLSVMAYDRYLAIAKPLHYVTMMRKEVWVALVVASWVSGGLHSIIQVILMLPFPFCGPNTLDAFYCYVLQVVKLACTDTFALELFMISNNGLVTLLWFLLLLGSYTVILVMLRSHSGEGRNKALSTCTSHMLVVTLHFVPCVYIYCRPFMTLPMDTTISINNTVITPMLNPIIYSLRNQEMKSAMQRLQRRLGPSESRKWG
Outline: as §1

[14] = test system: OR4D6
Sequence of OR4D6 (as listed by the source): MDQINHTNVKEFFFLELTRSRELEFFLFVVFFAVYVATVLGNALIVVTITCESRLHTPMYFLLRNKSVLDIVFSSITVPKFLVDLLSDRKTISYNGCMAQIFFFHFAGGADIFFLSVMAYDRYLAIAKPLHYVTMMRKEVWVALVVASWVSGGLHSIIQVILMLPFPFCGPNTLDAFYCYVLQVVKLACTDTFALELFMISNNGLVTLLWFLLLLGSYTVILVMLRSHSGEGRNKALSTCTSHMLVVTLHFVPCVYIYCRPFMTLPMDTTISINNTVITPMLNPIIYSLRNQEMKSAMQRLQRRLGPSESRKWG
Outline: as §1

[15] = target: OR4D9 (Homo sapiens) (UniProt Q8NGE8)
Sequence of OR4D9 (Homo sapiens) (Q8NGE8 whole entry): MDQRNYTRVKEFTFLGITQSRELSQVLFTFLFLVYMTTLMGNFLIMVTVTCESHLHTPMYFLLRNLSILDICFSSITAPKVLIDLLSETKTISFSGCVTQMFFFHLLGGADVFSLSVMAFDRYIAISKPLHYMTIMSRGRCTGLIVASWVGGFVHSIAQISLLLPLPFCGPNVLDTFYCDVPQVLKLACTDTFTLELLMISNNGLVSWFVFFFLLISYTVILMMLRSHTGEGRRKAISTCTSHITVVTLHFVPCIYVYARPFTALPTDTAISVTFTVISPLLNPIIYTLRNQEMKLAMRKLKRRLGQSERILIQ
Outline: as §1

[16] = target: T3, OR4E2 (Homo sapiens) (UniProt Q8NGC2)
T3 sequence (whole entry): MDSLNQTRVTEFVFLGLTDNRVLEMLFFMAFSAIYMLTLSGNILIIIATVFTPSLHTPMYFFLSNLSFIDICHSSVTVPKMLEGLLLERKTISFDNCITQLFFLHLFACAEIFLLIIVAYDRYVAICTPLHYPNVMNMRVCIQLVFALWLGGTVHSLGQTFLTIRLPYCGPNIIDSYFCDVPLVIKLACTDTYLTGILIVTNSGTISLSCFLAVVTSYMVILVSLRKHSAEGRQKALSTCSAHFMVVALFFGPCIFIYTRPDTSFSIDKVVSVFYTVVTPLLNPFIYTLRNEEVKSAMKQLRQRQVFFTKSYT
Outline: as §1

[17] = test system: T4, OR4E2 A119T
T4 sequence (whole entry): T3 sequence (whole entry) with V118M, A119T, Q234R
Outline: as §1

[18] = test system: T5, OR4E2
T5 sequence (whole entry): T3 sequence (whole entry) with V118M, Q234R
Outline: as §1

[19] = target: T6, OR4F15 (Homo sapiens) (UniProt Q8NGB8)
T6 sequence (whole entry): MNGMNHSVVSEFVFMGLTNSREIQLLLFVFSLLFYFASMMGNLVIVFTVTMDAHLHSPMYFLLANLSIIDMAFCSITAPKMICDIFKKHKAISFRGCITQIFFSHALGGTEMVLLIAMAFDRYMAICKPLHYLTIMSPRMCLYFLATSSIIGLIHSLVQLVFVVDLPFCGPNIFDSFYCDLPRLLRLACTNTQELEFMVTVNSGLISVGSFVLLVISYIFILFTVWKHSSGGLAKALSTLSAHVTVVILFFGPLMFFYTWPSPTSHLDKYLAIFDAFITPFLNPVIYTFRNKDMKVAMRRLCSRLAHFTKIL
Outline: as §1

[20] = target: OR4E1 (Homo sapiens) (UniProt P0C645)
Sequence of OR4E1 (Homo sapiens) (P0C645 whole entry): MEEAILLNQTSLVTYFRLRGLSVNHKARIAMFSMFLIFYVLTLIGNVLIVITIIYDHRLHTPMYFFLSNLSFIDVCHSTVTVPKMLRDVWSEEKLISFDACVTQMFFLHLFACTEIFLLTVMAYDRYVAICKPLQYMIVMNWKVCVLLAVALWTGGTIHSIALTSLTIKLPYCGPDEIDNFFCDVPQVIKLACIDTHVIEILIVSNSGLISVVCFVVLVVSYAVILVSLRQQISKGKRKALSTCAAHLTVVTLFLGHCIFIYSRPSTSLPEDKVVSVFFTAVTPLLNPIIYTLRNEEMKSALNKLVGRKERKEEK
Outline: as §1

Measured: odorant receptor agonist call;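 further: active if original authors judged signal statistically different from baseline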

CCC1OC(=O)C(O)=C1C (stereo unspecified)
inactive: [1] | [2] | [3] | [4] | [5] | [6] | [7] | [8] | [9] | [10] | [11] | [12] | [13] | [14] | [15] | [16] | [17] | [18] | [19]

CC1=C(O)C(=O)OC1C (stereo unspecified)
inactive: [1] | [2] | [3] | [4] | [5] | [6] | [7] | [8] | [9] | [10] | [11] | [12] | [13] | [14] | [15] | [16] | [17] | [18] | [19]

CCCCC(S)C(C)CO (stereo unspecified)
inactive: [6] | [7] | [8] | [10] | [12] | [13] | [15] | [16] | [19]

CCCCCCC=CCCC=O
inactive: [1] | [2] | [3] | [5] | [6] | [7] | [8] | [9] | [10] | [11] | [12] | [13] | [14] | [15] | [16] | [18] | [19]

CCCC(S)CCOC(C)=O (stereo unspecified)
inactive: [1] | [2] | [3] | [4] | [5] | [6] | [7] | [8] | [9] | [10] | [11] | [12] | [13] | [14] | [15] | [16] | [17] | [18] | [19]

CC(C)=CCCC(C)=CCO
inactive: [18]

CC1=NC(C)C(C)S1 (stereo unspecified)
inactive: [1] | [2] | [3] | [4] | [5] | [6] | [7] | [8] | [9] | [10] | [11] | [12] | [13] | [14] | [15] | [16] | [17] | [18] | [19]

CCC1OC(C)=C(O)C1=O (stereo unspecified)
inactive: [1] | [2] | [3] | [4] | [5] | [6] | [7] | [8] | [9] | [10] | [11] | [12] | [13] | [14] | [15] | [16] | [17] | [18] | [19]

CC(CO)CS (stereo unspecified)
inactive: [6] | [7] | [8] | [10] | [12] | [13] | [15] | [16] | [19]

CC1=C(O)C(=O)C(C)O1 (stereo unspecified)
inactive: [1] | [2] | [3] | [4] | [5] | [6] | [7] | [8] | [9] | [10] | [11] | [12] | [13] | [14] | [15] | [16] | [17] | [18] | [19]

Cc1cnc(C)c(C)n1
inactive: [1] | [2] | [3] | [4] | [5] | [6] | [7] | [8] | [9] | [10] | [11] | [12] | [13] | [14] | [15] | [16] | [17] | [18] | [19]

CCC(S)C(C)CO (stereo unspecified)
inactive: [6] | [7] | [8] | [10] | [12] | [13] | [15] | [16] | [19]

CC(=O)c1c(C)c([N+](=O)[O-])c(C(C)(C)C)c([N+](=O)[O-])c1C
inactive: [6] | [7] | [8] | [10] | [12] | [13] | [15] | [20] | [16] | [19]

CCCCCC(=O)C(C)C(C)=O (stereo unspecified)
inactive: [6] | [7] | [8] | [10] | [12] | [13] | [15] | [16] | [19]

CCCCCC(S)C(C)CO (stereo unspecified)
inactive: [6] | [7] | [8] | [10] | [12] | [13] | [15] | [16] | [19]

CC1CCCCCCCCCCCCC(=O)C1 (stereo unspecified)
inactive: [6] | [7] | [8] | [10] | [12] | [13] | [15] | [20] | [16] | [19]
